ChEMBL document CHEMBL4152256, “Structure-activity relationship of new antimalarial 1-aryl-3-susbtituted propanol derivatives: Synthesis, preliminary toxicity profiling, parasite life cycle stage studies, target exploration, and targeted delivery” (Eur J Med Chem, 2018)
Activity calls are given as the source filed them. The calls are words filed in the database; no cut-off is given here.

Experiments:
[1] = Genotoxicity in Salmonella typhimurium TA1535 harboring pSK1002 assessed as survival at 1 mg/ml in absence of Sprague-Dawley rat liver S9 fraction after by SOS/umu assay relative to control; format: toxicity, organism-based; details: salmonella enterica subsp. enterica serovar typhimurium, read-out: Survival
[2] = Genotoxicity in Salmonella typhimurium TA1535 harboring pSK1002 assessed as umu gene induction at 1 mg/ml in absence of Sprague-Dawley rat liver S9 fraction after by SOS/umu assay relative to control; format: toxicity, organism-based; details: salmonella enterica subsp. enterica serovar typhimurium, read-out: FC
[3] = Genotoxicity in Salmonella typhimurium TA1535 harboring pSK1002 assessed as survival at 1 mg/ml in presence of Sprague-Dawley rat liver S9 fraction after by SOS/umu assay relative to control; format: toxicity, organism-based; details: salmonella enterica subsp. enterica serovar typhimurium, read-out: Survival
[4] = Genotoxicity in Salmonella typhimurium TA1535 harboring pSK1002 assessed as umu gene induction at 1 mg/ml in presence of Sprague-Dawley rat liver S9 fraction after by SOS/umu assay relative to control; format: toxicity, organism-based; details: salmonella enterica subsp. enterica serovar typhimurium, read-out: FC
Plasmodium falciparum [5] = assay: Antiplasmodial activity against Plasmodium falciparum FCR-3 sporozoites infected in human primary hepatocytes treated simultaneously with infection by DAPI staining based HCS analysis; format: functional, organism-based, FCR-3/Gambia
[6] = Selectivity index, ratio of CC50 for human HepG2A16 cells to IC50 for GFP-fused Plasmodium berghei sporozoites infected in human HepG2A16 cells; format: toxicity, cell-based; details: read-out: Ratio CC50/IC50
Summary of the method: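 HepG2-A16 cells were grown at 3 × 10^4 per well on collagen and infected with GFP P. berghei sporozoites (5 × 10^3 to 1 × 10^4 per well) from A. stephensi salivary glands. Compounds were added at infection, from 10 µg/mL top plus seven serial dilutions, and refreshed at 3 h and then every 24 h. After 40 h at 37 °C, EEFs were methanol-fixed, anti-Hsp70 immunolabelled and counted by high-content imaging. SI = HepG2 CC50 / liver-stage IC50.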

Plasmodium falciparum [7] = assay: Antiplasmodial activity against chloroquine-sensitive Plasmodium falciparum 3D7 ring forms infected in human RBC using compound encapsulated in to immunoliposome targeted to GPA incubated for 15 mins followed by compound removal and further incubation for 48 hrs by [3H]-hypoxanthine incorporation assay; format: functional, organism-based; details: 3D7, Erythrocyte
[8] = Drug encapsulation in liposomes assessed as encapsulation efficiency in citrate/phosphate buffered measured after buffer exchange with PBS by UV/Vis spectroscopy relative to untreated control; format: physicochemical; details: artificial membrane
Summary of the method: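 Compound loaded into DSPC:cholesterol:DSPE-PEG2000-Mal:DOPE-Rho (84.5:10:5:0.5) liposomes using a citrate (pH 4.0)/PBS pH gradient. Drug measured by UV/vis after SDS disruption at each step: citrate liposomes, after buffer exchange to PBS (chloroquine added to preformed liposomes here), and after ultracentrifugation. Encapsulation efficiency = % of drug that is encapsulated out of total drug in the sample.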

Plasmodium falciparum [9] = assay: Antiplasmodial activity against chloroquine-sensitive Plasmodium falciparum 3D7 late forms infected in human RBC incubated for 15 mins followed by compound removal and further incubation for 48 hrs by [3H]-hypoxanthine incorporation assay; format: functional, organism-based; details: 3D7, Erythrocyte
Plasmodium falciparum [10] = assay: Ratio of IC50 for antiplasmodial activity against chloroquine-sensitive Plasmodium falciparum 3D7 late forms infected in human RBC incubated for 15 mins followed by compound removal and further incubation for 48 hrs by [3H]-hypoxanthine incorporation assay to IC50 for antiplasmodial activity against chloroquine-sensitive Plasmodium falciparum 3D7 late forms infected in human RBC using compound …; format: functional
[11] = target: T1, HSP90 (Plasmodium falciparum 3D7) (UniProt Q8IL32); assay: Binding affinity to Plasmodium falciparum HSP90 nucleotide binding domain at 0.5 mM by SYPRO orange dye based DSF analysis
T1 sequence (whole entry): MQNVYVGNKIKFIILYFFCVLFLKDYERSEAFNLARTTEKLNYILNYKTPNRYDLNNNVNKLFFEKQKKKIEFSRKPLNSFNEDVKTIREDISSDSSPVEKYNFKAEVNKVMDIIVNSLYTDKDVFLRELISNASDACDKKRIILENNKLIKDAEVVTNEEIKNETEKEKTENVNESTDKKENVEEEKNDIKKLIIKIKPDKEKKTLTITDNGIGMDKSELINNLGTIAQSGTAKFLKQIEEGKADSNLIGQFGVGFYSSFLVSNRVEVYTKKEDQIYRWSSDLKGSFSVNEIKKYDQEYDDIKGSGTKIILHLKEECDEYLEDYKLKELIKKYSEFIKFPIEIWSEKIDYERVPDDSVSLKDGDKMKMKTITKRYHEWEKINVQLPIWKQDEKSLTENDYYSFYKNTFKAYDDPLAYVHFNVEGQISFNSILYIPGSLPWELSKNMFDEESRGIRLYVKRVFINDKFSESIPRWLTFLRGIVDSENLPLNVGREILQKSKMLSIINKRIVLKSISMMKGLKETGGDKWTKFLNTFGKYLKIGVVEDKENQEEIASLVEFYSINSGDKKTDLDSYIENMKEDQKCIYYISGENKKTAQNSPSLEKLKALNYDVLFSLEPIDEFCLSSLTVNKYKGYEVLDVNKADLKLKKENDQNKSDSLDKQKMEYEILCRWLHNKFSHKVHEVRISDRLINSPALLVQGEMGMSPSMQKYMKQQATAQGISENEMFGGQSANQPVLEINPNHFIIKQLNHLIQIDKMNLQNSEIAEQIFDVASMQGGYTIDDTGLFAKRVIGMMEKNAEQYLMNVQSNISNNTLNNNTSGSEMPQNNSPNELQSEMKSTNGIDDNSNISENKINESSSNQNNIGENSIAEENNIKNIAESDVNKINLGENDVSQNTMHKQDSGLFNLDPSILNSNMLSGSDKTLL
Summary of the method: (§1)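 Recombinant P. falciparum Hsp90 or GRP94 nucleotide-binding domain (0.05–0.2 mg/mL, optimized per protein) in 25 mM HEPES pH 7.5, 250 mM NaCl. Compound final concentration was 0.5 mM, with SYPRO Orange at 1:1000. Samples were heated from 18 to 90 °C at 1 °C/min. Tm was taken as the Boltzmann-fit inflection point. ΔTm = Tm with ligand minus Tm without, and shifts beyond ±1 °C were counted significant.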

Plasmodium falciparum [12] = assay: Binding affinity to Plasmodium falciparum GRP94 nucleotide binding domain at 0.5 mM by SYPRO orange dye based DSF analysis; summary of the method: as §1
[13] = target: T1, HSP90 (Plasmodium falciparum 3D7); assay: Binding affinity to Plasmodium falciparum HSP90 nucleotide binding domain by SPR analysis
Summary of the method: (§2)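 Purified PfHsp90 and PfGRP94 nucleotide-binding domains were amine-coupled to a CM5 chip (3000 and 7000 RU, respectively), with a blank reference surface. Seven compound concentrations (0.4 nM–1 mM) were injected in triplicate at 30 µL/min, 25 °C, in random order. Running buffer: 10 mM HEPES pH 7.4, 150 mM NaCl, 0.005% P20, 1% DMSO, 2 mM MgCl2. Kd came from double-referenced sensorgrams.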

Plasmodium falciparum [14] = assay: Binding affinity to Plasmodium falciparum GRP94 nucleotide binding domain by SPR analysis; summary of the method: as §2
[15] = Genotoxicity in Salmonella typhimurium TA1535 harboring pSK1002 assessed as survival at 0.0005 mg/ml in absence of Sprague-Dawley rat liver S9 fraction after by SOS/umu assay relative to control; format: toxicity, organism-based; details: salmonella enterica subsp. enterica serovar typhimurium, read-out: Survival
[16] = Genotoxicity in Salmonella typhimurium TA1535 harboring pSK1002 assessed as umu gene induction at 0.0005 mg/ml in absence of Sprague-Dawley rat liver S9 fraction after by SOS/umu assay relative to control; format: toxicity, organism-based; details: salmonella enterica subsp. enterica serovar typhimurium, read-out: FC
[17] = Genotoxicity in Salmonella typhimurium TA1535 harboring pSK1002 assessed as survival at 0.0005 mg/ml in presence of Sprague-Dawley rat liver S9 fraction after by SOS/umu assay relative to control; format: toxicity, organism-based; details: salmonella enterica subsp. enterica serovar typhimurium, read-out: Survival

| Structure (SMILES) | viability at 1 mg/ml [1] [%] | fold induction at 1 mg/ml [2] | viability at 1 mg/ml [3] [%] | fold induction at 1 mg/ml [4] | IC50 (Plasmodium falciparum [5]) | selectivity ratio [6] | Activity [11] | Activity (Plasmodium falciparum [12]) | Activity [13] | Activity (Plasmodium falciparum [14]) | further results |
| --- | --- | --- | --- | --- | --- | --- | --- | --- | --- | --- | --- |
| COc1ccccc1C1=CCN(CCC(O)c2ccc(F)cc2)CC1 (stereo unspecified) | 82.3 | 0.3 | 32.2 | 1 |  |  |  |  |  |  |  |
| OC(CCN1CCN(c2ccccc2C(F)(F)F)CC1)c1ccc(F)cc1 (stereo unspecified) | 244 | 0.1 | 97 | 0.3 |  |  |  |  |  |  |  |
| OC(CCN1CCN(c2ccccc2C(F)(F)F)CC1)c1ccc(F)c2ccccc12 (stereo in doubt; 55) | 229 | 0.3 | 164 | 0.4 |  |  |  |  |  |  |  |
| N#Cc1ccc(N2CCC(NCCC(O)c3ccc(F)c4ccccc34)CC2)c(C(F)(F)F)c1 (stereo in doubt; 72) |  |  |  |  | Not Active | 2.3 |  |  |  |  | IC50 (Plasmodium falciparum [7]): 146 nM; Activity [8]: 77.2%; IC50 (Plasmodium falciparum [9]): 916 nM; Ratio IC50 (Plasmodium falciparum [10]): 5.2 |
| OC(CCN1CCN(C(c2ccccc2)c2ccccc2)CC1)c1ccc(F)c2ccccc12 (stereo unspecified) |  |  |  |  | Not Active | 3.7 | inactive | inactive | inactive | inactive |  |
| OC(CCN1CCN(C(c2ccccc2)c2ccccc2)CC1)c1ccc(F)c(F)c1 (stereo unspecified) |  |  |  |  |  |  |  |  |  |  | viability at 0.0005 mg/ml [15]: 110%; fold induction at 0.0005 mg/ml [16]: 0.7; viability at 0.0005 mg/ml [17]: 94.7% |
| N#Cc1ccc(N2CCC(NCCC(O)c3ccc(F)c4ccccc34)CC2)c(Cl)c1 (stereo unspecified) |  |  |  |  | Not Active | 2.3 | inactive | inactive | inactive | inactive |  |
| N#Cc1ccc(N2CCC(NCCC(O)c3ccc(F)c4ccccc34)CC2)c(Br)c1 (stereo unspecified) |  |  |  |  |  |  | inactive | inactive | inactive | inactive |  |
| COc1ccccc1N1CCN(CCC(O)c2ccc(F)c3ccccc23)CC1 (stereo unspecified) |  |  |  |  |  |  | inactive | inactive | inactive | inactive |  |
